Consider one molecule from ChEMBL document CHEMBL5108057, “Development of MAO-A and 5-HT2AR Dual Inhibitors with Improved Antidepressant Activity” (J Med Chem, 2022).

The source made the active and inactive calls. The calls are words filed in the database; no cut-off is given here.

One may read the AUC(0-t) as exposure summed from dosing to a finite time, without extrapolation to infinity. The low end stands for low exposure, the high end for high exposure. Broadly, the IC50 is the concentration that gives 50% inhibition. Read a high IC50 as weaker potency in that assay. For orientation: Cmax means the highest concentration seen after dosing. The clearance is the volume of plasma or blood freed of the substance per unit of time. Read a high clearance as efficient removal.

Series [1] is described as follows: AUC(0 to 24 hrs) in Sprague-Dawley rat at 10 mg/kg, IG measured upto 1440 mins by LC-MS/MS analysis. The series is classed as ADME, organism-based. More on the design: time < 1440 min, dose 10 mg/kg, route ig. As to conditions: in vivo, po.
Series [2] deals with T1, Amine oxidase [flavin-containing] B (Homo sapiens, UniProt P27338).
T1 sequence (P27338 whole entry): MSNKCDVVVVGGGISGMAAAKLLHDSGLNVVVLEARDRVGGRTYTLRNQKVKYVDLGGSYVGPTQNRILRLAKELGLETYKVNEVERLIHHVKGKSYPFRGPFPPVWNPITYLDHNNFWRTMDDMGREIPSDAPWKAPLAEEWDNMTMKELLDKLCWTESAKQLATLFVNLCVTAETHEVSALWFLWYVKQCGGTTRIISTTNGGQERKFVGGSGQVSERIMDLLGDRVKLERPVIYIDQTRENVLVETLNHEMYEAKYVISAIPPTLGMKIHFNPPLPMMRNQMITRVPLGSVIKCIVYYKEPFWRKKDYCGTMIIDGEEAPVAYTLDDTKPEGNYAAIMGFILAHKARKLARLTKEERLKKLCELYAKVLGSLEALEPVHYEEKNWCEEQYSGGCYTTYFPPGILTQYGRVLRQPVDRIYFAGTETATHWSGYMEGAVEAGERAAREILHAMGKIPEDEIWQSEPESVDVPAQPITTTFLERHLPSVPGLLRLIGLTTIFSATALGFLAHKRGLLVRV
In words: Inhibition of MAO-B (unknown origin) using p-tyramine as substrate preincubated for 15 mins followed by substrate addition and measured after 15 mins by Amplex red fluorescence based microplate reader assay.

Series [3] in a line: Cmax in Sprague-Dawley rat at 2 mg/kg, iv measured upto 1440 mins by LC-MS/MS analysis. The series is classed as ADME, organism-based. More on the design: time < 1440 min, dose 2 mg/kg, route iv. Particulars: in vivo.
Series [4] can be described thus: Clearance in Sprague-Dawley rat at 2 mg/kg, iv measured upto 1440 mins by LC-MS/MS analysis. The series is classed as ADME, organism-based. Particulars: in vivo.
In series [5] the test system is Mus musculus. In words: Antidepressant activity in chronic unpredictable mild stress ICR mouse model assessed as increase in gluco-phagy at 10 to 20 mg/kg measured after 2 weeks by sugar preference test. As to conditions: dose 10-20 mg/kg. In kind it is functional, organism-based. In outline: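 ICR mice received CUMS for 4 weeks: 11 stressors given randomly twice daily, 42 days in total. OFT: 5 min session scoring distance, speed, rearing and dejection. FST/TST: 6 min, with immobility scored over the last 4 min. Sucrose preference test was also run. Mean ± SD, n = 6.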

Series [6] relates to Mus musculus. The experiment in a line: Antidepressant activity in reserpine-induced ICR mouse model assessed as increase the number of rearing at 10 to 20 mg/kg pretreated with reserpine for 3 days followed by compound addition on day 4 to 10 by open field test. In kind it is functional, organism-based. As to conditions: dose 10-20 mg/kg, time 6.0 day. In outline:
(§1)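 Body weight was recorded daily. OFT: 5 min session scoring distance, speed, rearing and dejection. FST and TST: 6 min, with immobility scored over the last 4 min. Mean ± SD, n = 6; one-way ANOVA and t-test.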

Series [7] concerns Mus musculus. The experiment in a line: Antidepressant activity in reserpine-induced ICR mouse model assessed as decrease in number of dejection at 10 to 20 mg/kg pretreated with reserpine for 3 days followed by compound addition on day 4 to 10 by open field test. In kind it is functional, organism-based. Particulars: dose 10-20 mg/kg, time 6.0 day. In outline:
as §1

A further series has as its system Hippocampus. In words: Antidepressant activity in mouse hippocampal tissue assessed as reduction in neuronal cell damage at 10 to 20 mg/kg by H and E staining based assay. In kind it is functional, organism-based. As to conditions: dose 10-20 mg/kg. In outline:
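Mice given compound at 10 or 20 mg/kg, with fluoxetine 20 mg/kg as comparator. Paraffin tissue sections of 4 μm were cut. Staining: hematoxylin 5 min, 75% HCl-ethanol differentiation 30 s, eosin 2 min. Organs (liver, kidney, lung, heart, spleen) examined at ×400; hippocampus (CA1, CA3, DG) at ×200.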

In turn, `O=C1c2ccccc2-c2nccc3cc(OCCCCCN4CCN(c5ccccc5F)CC4)cc1c23` gave an AUC(0-t) at 24 h in series [1] of 491 ng·h/mL. In series [2], this molecule gave an IC50 of 1050 nM. Moreover, the highest level in series [3] (Cmax) was 673 ng/mL. In series [4], this molecule displayed a clearance of 14.5 mL/min/kg. Also, the outcome in the series on Mus musculus [5], in the series on Mus musculus [6], with Mus musculus [7] and in the series on Hippocampus was Active.
